The values that follow come from ChEMBL document CHEMBL3286091, “Novel N-linked aminopiperidine-based gyrase inhibitors with improved hERG and in vivo efficacy against Mycobacterium tuberculosis” (J Med Chem, 2014).

For series [1], the system named is Mycobacterium tuberculosis. Description: Antimycobacterial activity against wild-type Mycobacterium tuberculosis H37Rv ATCC 27294 after 16 to 18 days by BACTEC 7H12B microdilution method. In kind it is functional. (Broth dilution looks for growth in wells or tubes with falling amounts of substance.)
Series [2] in a line: Octanol-sodium phosphate buffer partition coefficient, log D of the compound at 10 mM at pH 7.4 by shake-flask method. It is filed as physicochemical.
Series [3] concerns the target Voltage-gated inwardly rectifying potassium channel KCNH2 (Homo sapiens, UniProt Q12809). Description: Inhibition of human ERG by patch clamp electrophysiological analysis. (The patch-clamp technique gives a direct electrical read-out from membranes.)
The test system of series [4] is Mycobacterium tuberculosis. Briefly: Antimycobacterial activity against Mycobacterium tuberculosis infected in aminobenzotriazole-pretreated BALB/c mouse acute tuberculosis model assessed as reduction in bacterial burden at 80 to 160 mg/kg, po bid for 20 days. It is filed as functional, organism-based. In a few lines: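 Aerosol-infected BALB/c mice in BSL3, three per group. Treatment began 3 days (acute) or 4 weeks (chronic) after infection. ABT 100 mg/kg po in water was given 2 h before oral gavage of compound in 5% dextrose (pH 4−5 with acetic acid), 10 mL/kg, twice daily at 8 h intervals. Courses were 20 days (7 days/week) or 8 weeks (6 days/week). Lung homogenates were plated on 7H11 for cfu.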

Series [5] can be described thus: Fraction unbound in aminobenzotriazole-pretreated BALB/c mouse plasma infected with Mycobacterium tuberculosis by LC-MS/MS analysis. In kind it is ADME, cell-free.
Series [6] in a line: Ratio of fAUC in aminobenzotriazole-pretreated Mycobacterium tuberculosis infected BALB/c mouse at 80 mg/kg, po to MIC for wild-type Mycobacterium tuberculosis H37Rv ATCC 27294. In a few lines: (§1)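 PK was measured in infected, ABT-pretreated mice during efficacy dosing (oral, 5% dextrose pH 4−5) on day 18 or 19. Saphenous blood was taken at 5, 15 and 30 min and 1, 2, 4 and 6 h. Plasma was precipitated with acetonitrile and analysed by LC−MS/MS. AUC came from noncompartmental analysis; free AUC/MIC and %free T>MIC used the unbound fraction and MIC.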

A further series deals with Mus musculus. Briefly: fT>MIC in BALB/c mouse infected with Mycobacterium tuberculosis at 80 mg/kg, po. In a few lines:
as §1

Series [7] deals with DNA gyrase subunit A/DNA gyrase subunit B (Mycobacterium tuberculosis (strain ATCC 25618 / H37Rv), UniProt P9WG45+P9WG47). Briefly: Inhibition of Mycobacterium tuberculosis H37Rv DNA gyrase holoenzyme-mediated supercoiling of pBR322 DNA after 90 mins by agarose gel electrophoresis.
Series [8] in a line: Apparent permeability from apical to basolateral side in human Caco2 cells. It is filed as ADME, cell-based. The following applies: Caco-2.
A short description of series [9]: Apparent permeability from basolateral to apical side in human Caco2 cells. In kind it is ADME, cell-based. The conditions noted are these: Caco-2. In general terms: Caco-2 monolayers are a common model of the intestinal barrier.
Series [10] can be described thus: Clearance in rat at 40 mg/kg, po and 5 mg/kg, iv by LC-MS/MS analysis. It is filed as ADME, organism-based. The following applies: in vivo. In a few lines:
(§2)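 Rats were dosed with the 5% dextrose (pH 4−5) formulation, 5 mg/kg iv and 40 mg/kg po. Plasma was precipitated with acetonitrile and analysed by LC−MS/MS with a carbamazepine internal standard. Parameters were derived by noncompartmental analysis.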

Series [11] is described as follows: Oral bioavailability in rat at 40 mg/kg by LC-MS/MS analysis. In kind it is ADME, organism-based. The conditions noted are these: in vivo. The essentials: as §2
The test system of series [12] is Mycobacterium tuberculosis. Briefly: Bactericidal activity against Mycobacterium tuberculosis H37Rv after 10 days by time kill assay. It is filed as functional, organism-based. The essentials: (§3)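 Time-kill in 7H9 broth with 0.2% glycerol, 0.05% Tween 80 and 10% ADC. Serial 2-fold dilutions were added to ~3 × 10^7 cfu/mL H37Rv at 37 °C. Aliquots were plated on 7H11 at days 0, 3, 7 and 10, and plates were incubated up to 28 days at 37 °C, 5% CO2, humidified. Results are given as log10 cfu per concentration.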

For series [13], the system named is Mycobacterium tuberculosis. Description: Bactericidal activity against Mycobacterium tuberculosis H37Rv at 0.01 to 2 ug/ml by time kill assay. In kind it is functional, organism-based. The following applies: TDE = time-dependent effect. The essentials: as §3
In series [14] the test system is Mycobacterium tuberculosis. Briefly: Bactericidal activity against Mycobacterium tuberculosis H37Rv assessed as reduction in log10CFU at 0.01 to 2 ug/ml after 10 days by time kill assay. It is filed as functional. In a few lines:
as §3

In series [15] the test system is Mycobacterium tuberculosis. Description: Bactericidal activity against Mycobacterium tuberculosis infected in human THP1 cells at 1 ug/ml for 7 days. It is filed as functional, THP-1. In a few lines: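 Adherent THP-1 macrophages infected with Mtb were exposed to compound at 1 μg/mL for 7 days at 37 °C. Kill was expressed as log reduction versus the untreated control.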

Series [16] deals with Mycobacterium tuberculosis. Description: Antimycobacterial activity against Mycobacterium tuberculosis clinical isolates after 2 to 4 weeks by BACTEC 460 radiometric assay. In kind it is functional.
The target in a further series is DNA gyrase subunit B (Mycobacterium smegmatis, UniProt P0C559). Briefly: Inhibition of Mycobacterium smegmatis DNA gyrase-B ATPase activity. More on the design: species or system Mycolicibacterium smegmatis.

pIC50: −log10 of the molar value. Converted amounts (≈) assume the structure as drawn. The source made the active and inactive calls.

Chain of Voltage-gated inwardly rectifying potassium channel KCNH2 (Q12809 whole entry): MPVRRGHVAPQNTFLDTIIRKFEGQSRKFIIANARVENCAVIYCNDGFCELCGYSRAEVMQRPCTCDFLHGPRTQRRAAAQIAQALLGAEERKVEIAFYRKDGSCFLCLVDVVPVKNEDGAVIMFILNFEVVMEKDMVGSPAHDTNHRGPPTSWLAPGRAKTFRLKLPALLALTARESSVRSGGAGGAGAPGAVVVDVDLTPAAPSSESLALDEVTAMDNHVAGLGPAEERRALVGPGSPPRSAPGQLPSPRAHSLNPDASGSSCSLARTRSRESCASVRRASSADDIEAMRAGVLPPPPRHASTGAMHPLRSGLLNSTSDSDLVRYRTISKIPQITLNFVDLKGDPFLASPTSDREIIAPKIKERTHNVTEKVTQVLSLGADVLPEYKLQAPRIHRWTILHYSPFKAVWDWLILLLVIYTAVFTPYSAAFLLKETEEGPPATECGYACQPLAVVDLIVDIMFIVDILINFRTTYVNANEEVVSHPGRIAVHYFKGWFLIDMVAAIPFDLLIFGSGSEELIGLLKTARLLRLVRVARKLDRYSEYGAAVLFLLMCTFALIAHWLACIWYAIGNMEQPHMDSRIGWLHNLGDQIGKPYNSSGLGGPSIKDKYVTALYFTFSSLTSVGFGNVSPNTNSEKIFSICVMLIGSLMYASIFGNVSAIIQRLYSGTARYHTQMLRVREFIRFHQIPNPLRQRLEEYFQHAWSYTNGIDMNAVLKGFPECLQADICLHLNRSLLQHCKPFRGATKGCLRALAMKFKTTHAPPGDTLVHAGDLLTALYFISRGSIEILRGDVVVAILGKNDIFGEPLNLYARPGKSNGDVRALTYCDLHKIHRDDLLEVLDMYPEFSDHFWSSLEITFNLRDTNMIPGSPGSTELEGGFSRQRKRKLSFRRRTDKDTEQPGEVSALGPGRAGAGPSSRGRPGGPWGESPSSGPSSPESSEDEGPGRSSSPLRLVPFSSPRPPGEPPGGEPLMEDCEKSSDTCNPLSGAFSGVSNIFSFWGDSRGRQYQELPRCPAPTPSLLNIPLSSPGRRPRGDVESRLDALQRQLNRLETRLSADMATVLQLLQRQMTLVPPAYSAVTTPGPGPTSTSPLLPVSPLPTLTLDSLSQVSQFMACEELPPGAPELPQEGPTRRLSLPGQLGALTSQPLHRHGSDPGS
Chain of DNA gyrase subunit A/DNA gyrase subunit B (P9WG45 whole entry): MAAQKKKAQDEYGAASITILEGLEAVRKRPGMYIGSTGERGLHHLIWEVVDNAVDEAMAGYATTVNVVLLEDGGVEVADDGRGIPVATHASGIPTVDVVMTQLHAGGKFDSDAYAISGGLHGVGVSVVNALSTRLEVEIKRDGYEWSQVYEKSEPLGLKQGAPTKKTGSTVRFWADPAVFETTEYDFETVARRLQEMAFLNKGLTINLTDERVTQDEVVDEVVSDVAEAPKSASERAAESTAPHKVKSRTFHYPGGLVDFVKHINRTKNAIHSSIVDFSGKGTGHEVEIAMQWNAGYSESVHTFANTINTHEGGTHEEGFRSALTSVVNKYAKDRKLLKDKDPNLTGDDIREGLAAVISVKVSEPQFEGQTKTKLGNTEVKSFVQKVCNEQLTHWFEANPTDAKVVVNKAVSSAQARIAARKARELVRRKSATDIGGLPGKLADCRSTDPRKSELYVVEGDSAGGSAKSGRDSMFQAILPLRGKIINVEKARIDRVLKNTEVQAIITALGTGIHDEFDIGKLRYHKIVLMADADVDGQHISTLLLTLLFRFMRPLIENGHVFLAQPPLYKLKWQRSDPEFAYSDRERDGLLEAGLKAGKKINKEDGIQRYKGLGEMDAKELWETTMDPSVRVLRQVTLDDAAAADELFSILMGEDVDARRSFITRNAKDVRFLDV
Chain of DNA gyrase subunit A/DNA gyrase subunit B (P9WG47 whole entry): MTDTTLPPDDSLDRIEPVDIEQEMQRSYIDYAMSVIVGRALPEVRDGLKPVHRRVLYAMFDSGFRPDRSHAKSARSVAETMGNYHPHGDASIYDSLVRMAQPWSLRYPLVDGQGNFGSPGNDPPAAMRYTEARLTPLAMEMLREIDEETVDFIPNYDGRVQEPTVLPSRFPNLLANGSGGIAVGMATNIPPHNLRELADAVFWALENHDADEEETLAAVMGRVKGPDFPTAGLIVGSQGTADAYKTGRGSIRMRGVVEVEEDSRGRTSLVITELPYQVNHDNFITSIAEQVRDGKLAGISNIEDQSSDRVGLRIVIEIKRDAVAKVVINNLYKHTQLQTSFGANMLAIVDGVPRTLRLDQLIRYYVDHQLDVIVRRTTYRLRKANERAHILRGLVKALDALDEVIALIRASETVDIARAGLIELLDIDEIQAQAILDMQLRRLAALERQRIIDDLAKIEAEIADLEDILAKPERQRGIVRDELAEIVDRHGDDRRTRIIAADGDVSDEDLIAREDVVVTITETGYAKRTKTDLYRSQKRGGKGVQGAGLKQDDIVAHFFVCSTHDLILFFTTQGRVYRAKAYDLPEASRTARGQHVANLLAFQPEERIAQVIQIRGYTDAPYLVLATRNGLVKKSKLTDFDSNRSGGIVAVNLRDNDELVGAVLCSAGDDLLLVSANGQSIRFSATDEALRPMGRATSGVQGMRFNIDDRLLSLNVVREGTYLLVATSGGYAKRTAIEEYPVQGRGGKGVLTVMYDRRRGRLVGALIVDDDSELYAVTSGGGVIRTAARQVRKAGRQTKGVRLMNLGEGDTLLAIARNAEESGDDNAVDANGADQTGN
Chain of DNA gyrase subunit B (P0C559 whole entry): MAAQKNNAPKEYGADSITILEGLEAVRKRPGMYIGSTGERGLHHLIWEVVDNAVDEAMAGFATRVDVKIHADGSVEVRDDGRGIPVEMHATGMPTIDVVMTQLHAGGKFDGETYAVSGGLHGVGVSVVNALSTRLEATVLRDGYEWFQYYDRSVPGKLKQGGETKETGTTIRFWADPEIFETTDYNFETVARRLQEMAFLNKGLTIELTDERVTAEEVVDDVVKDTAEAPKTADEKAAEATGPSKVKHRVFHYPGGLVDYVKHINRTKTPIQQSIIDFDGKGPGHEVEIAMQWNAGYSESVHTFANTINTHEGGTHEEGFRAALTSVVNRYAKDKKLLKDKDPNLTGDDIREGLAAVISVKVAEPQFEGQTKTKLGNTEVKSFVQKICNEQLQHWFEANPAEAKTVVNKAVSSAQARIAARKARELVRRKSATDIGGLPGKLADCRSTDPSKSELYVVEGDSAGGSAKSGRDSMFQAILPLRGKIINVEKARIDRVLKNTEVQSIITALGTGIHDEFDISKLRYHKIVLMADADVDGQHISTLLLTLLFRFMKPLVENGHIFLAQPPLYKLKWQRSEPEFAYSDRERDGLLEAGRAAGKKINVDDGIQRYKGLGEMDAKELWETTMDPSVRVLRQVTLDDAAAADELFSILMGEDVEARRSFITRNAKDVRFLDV

In the case of `NNC(=O)c1ccncc1` [ISONIAZID], the lowest concentration to inhibit growth in series [1] (MIC) was 0.06 µg/mL (≈ 0.438 µM).
Turning to `COc1cnc2ncc(=O)n(CCN3CCC(NCc4cnc(C)c(C#N)c4)CC3)c2c1`, the minimum inhibitory concentration (MIC) (as a rule, the smallest concentration in the dilution series that meets the test's criterion for growth inhibition) in series [1] is 0.13 µg/mL (≈ 0.3 µM). The logD (usually the decadic logarithm of the distribution of all forms, ionised or not, between an organic phase and buffer at a given pH) at 10000 µM in series [2] amounted to 0.38. Besides, in [3], the negative logarithm of the IC50 (pIC50) (as a rule, the IC50 on a negative log10 scale, so that one unit is a factor of ten) was under 4.00.
Turning to `COc1ccc2c(ccc(=O)n2CCN2CCC(NCc3cnc(C)c(C#N)c3)CC2)n1`, the MIC in [1] amounted to 4 µg/mL (≈ 9.25 µM). Further, the pIC50 in series [3] is 5.00.
In the case of `O=C1COc2ccc(CN[C@H]3CCN(CCn4c(=O)ccc5ncc(F)cc54)C[C@H]3F)nc2N1`, the outcome in [4] was Active. Moreover, the fraction unbound (as a rule, free concentration divided by total concentration) in series [5] is 0.44. The fAUC/MIC in series [6] turned out to be 175. For the same molecule, the “fT>MIC” value in the series on Mus musculus is 58%. The molecule also had a minimum inhibitory concentration (MIC) in series [1] of 0.13 µg/mL (≈ 0.276 µM). The molecule further had a negative logarithm of the IC50 (pIC50) in [7] of 6.62. Moreover, the logD at 10000 µM in series [2] came out at 0.47. The Papp A→B (as a rule, how fast a substance crosses the layer from the apical side) in [8] came to 8.1 ×10⁻⁶ cm/s. For the same molecule, in series [9], the basolateral-to-apical permeability (Papp B→A) (commonly the apparent permeability from the basolateral to the apical side of a cell layer) is 12.3 ×10⁻⁶ cm/s. This molecule registered a clearance in [10] of 63 mL/min/kg. Also, the bioavailability (commonly the share of a dose that reaches the circulation, judged against a reference dose that is usually intravenous) in series [11] was over 100%. For the same molecule, the results for the Activity result in [12] and in [13] were “Dose-dependent effect” and “tde”, respectively. The log10cfu in [14] was over 3.
Molecule `COc1cnc2ccc(=O)n(CCN3CC[C@@H](NCc4cnc(C)c(C#N)c4)[C@@H](F)C3)c2c1` registered an MIC in series [1] of 0.06 µg/mL (≈ 0.133 µM). The figures for the pIC50 in series [7] and in series [3] were 6.60 and 4.05, respectively. The logD at 10000 µM in series [2] turned out to be 1.29. In addition, the apparent permeability from apical to basolateral (Papp A→B) in series [8] is 13.6 ×10⁻⁶ cm/s. Besides, the Papp B→A in series [9] was determined as 7.4 ×10⁻⁶ cm/s. This molecule gave a clearance in series [10] of 42 mL/min/kg. Moreover, the bioavailability in [11] stood at 52%. For the same molecule, the LCK in [15] is given as 1.3.
As for `COc1cnc2ccc(=O)n(CCN3CC[C@@H](NCc4ccc5c(n4)NC(=O)CO5)[C@@H](F)C3)c2c1`, the lowest concentration to inhibit growth in series [1] (MIC) was 0.03 µg/mL (≈ 0.0622 µM). The molecule further displayed a log distribution coefficient (logD) at 10000 µM in series [2] of 0.64. The Papp A→B in [8] is 4.1 ×10⁻⁶ cm/s. The Papp B→A in [9] worked out at 10.8 ×10⁻⁶ cm/s.
`O=C(O)c1cn(C2CC2)c2cc(N3CCNCC3)c(F)cc2c1=O` [CIPROFLOXACIN] came in with an MIC in [1] of 0.25 µg/mL (≈ 0.754 µM).
Take `CC1COc2c(N3CCN(C)CC3)c(F)cc3c(=O)c(C(=O)O)cn1c23` (stereo not drawn) [OFLOXACIN]: the MIC90 (commonly the lowest concentration that inhibits either 90% of growth or 90% of the strains tested, depending on the study) in [16] was over 8 µg/mL. The same molecule had an MIC in [1] of 0.5 µg/mL (≈ 1.38 µM).
As to `Cc1ncc(CNC2CCN(CCn3c(=O)ccc4ncc(F)cc43)CC2)cc1C#N`, inhibition of growth in [1] (MIC) required 0.25 µg/mL (≈ 0.595 µM). In series [2], this molecule showed a logD at 10000 µM of 0.81. In [3], this molecule had a pIC50 of 4.16. In addition, the Papp A→B in [8] amounted to 18 ×10⁻⁶ cm/s. Moreover, the Papp B→A in series [9] was found to be 9.8 ×10⁻⁶ cm/s.
In turn, `COc1ccc2ncc(=O)n(CCN3CCC(NCc4cnc(C)c(C#N)c4)CC3)c2n1` displayed an MIC in series [1] of 0.13 µg/mL (≈ 0.3 µM). For the same molecule, in series [2], the logD at 10000 µM stood at 1.65. In addition, the pIC50 in [3] was 4.89.
As to `COc1ccc2ccc(=O)n(CCN3CCC(NCc4ccc5c(n4)NC(=O)CO5)CC3)c2n1`, in series [1], the MIC was determined as 0.25 µg/mL (≈ 0.538 µM). For the same molecule, the pIC50 was 6.82 in series [7], under 4.00 against DNA gyrase subunit B and 4.68 in series [3]. This molecule also had a logD at 10000 µM in [2] of 0.8. The Papp A→B in series [8] amounted to 1.1 ×10⁻⁶ cm/s. Further, the Papp B→A in [9] is 25 ×10⁻⁶ cm/s.
Turning to `Cc1ncc(CN[C@@H]2CCN(CCn3c(=O)ccc4ccc(C#N)cc43)C[C@@H]2F)cc1C#N`, inhibition of growth in [1] (MIC) required 0.25 µg/mL (≈ 0.562 µM). This molecule had a logD at 10000 µM in series [2] of 1.29. Moreover, the Papp A→B in series [8] was 14.5 ×10⁻⁶ cm/s. Besides, the Papp B→A in series [9] came to 13 ×10⁻⁶ cm/s.
For the molecule `Cc1ncc(CNC2CCN(CCn3c(=O)ccc4c3ccc(=O)n4C)CC2)cc1C#N`, the MIC in [1] is over 32 µg/mL. Besides, the pH-dependent lipophilicity (logD) at 10000 µM in [2] is -0.6. Also, the pIC50 in series [3] is 4.48.
